Source: the EternaBench riboswitch data

System: MS2 coat protein
Experiment: apparent Kd, MS2 coat protein; higher = weaker binding; RNA-MaP array
Summary of the method: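 Designed RNAs were transcribed in place on an Illumina sequencing chip from sequenced DNA templates. At room temperature and with or without input ligand, they were incubated with fluorescently labeled MS2 coat protein from 1.5 nM to 3 μM, for 0.8–1.5 h at the lowest and 10–20 min at the highest concentrations. Apparent Kd is the median of the binding-curve fits made per cluster, with designs measured on fewer than 10 clusters excluded.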

[1] = designed as: ON switch for theophylline, no ligand
[2] = ligand present: theophylline, designed as: ON switch for theophylline
[3] = designed as: OFF switch for flavin mononucleotide, no ligand
[4] = ligand present: flavin mononucleotide, designed as: OFF switch for flavin mononucleotide
[5] = designed as: OFF switch for tryptophan, no ligand
[6] = ligand present: tryptophan, designed as: OFF switch for tryptophan
[7] = ligand present: theophylline, designed as: OFF switch for theophylline
[8] = designed as: ON switch for tryptophan, no ligand
[9] = ligand present: tryptophan, designed as: ON switch for tryptophan
[10] = designed as: ON switch for flavin mononucleotide, no ligand
[11] = ligand present: flavin mononucleotide, designed as: ON switch for flavin mononucleotide

Sequence	apparent Kd [3]	apparent Kd [4]	further results
GAUGCACAUGAGGAUCACCCAUGUCCUGAUACCAGAACGCGACUUUUCCCUUGGCAGCAGAAUUCACUUUUUUACAUUCAUACUG			apparent Kd [1]: 22.1 nM; apparent Kd [2]: 22.9 nM
GUCUGGAUGUAGGAUAUGUGUCCGUGCUAGGGUACAGAAGGACAGACAUGAGGAUCACCCAUGUGGAUCAACCG	22.6 nM	38.2 nM	
GACAUAUGCUAUGCGCAGGCUACCCUCAGCCGAGGACCGGUACGGCCGCCACUCGUACUACCACAUGAGGAUCACCCAUGUUAUC			apparent Kd [5]: 17.2 nM; apparent Kd [6]: 18.2 nM
AUAUAAUCAGGAUAUACAUGUUUCUUUAACACCGAGGCCGUACAUGAGGAUCACCCAUGUAGAAGGGAUUGCGG	6.95 nM	6.32 nM	
GUCAACACAGUAGGAUAUCCAAUGCGUAAGCUCGGAGAAGGACUUAACUAGCAGUUUGAUCGACAUGAGGAUCACCCAUGUAAU	11.3 nM	9.96 nM	
GUAACGGAAGGAUAUACGCUUUAAUGGACAGGUUCGAUGGCACAUGAGGAUCACCCAUGUAGAAGGUCCCUAAA	10.8 nM	13.4 nM	
CCGGCGCGAUUAUGGGUUUGCUUUUACGAUACCAGCCGCGUUCCGGGCCCUUGGCAGCGUGUAACAUGAGGAUCACCCAUGUUCA			apparent Kd [7]: 13.2 nM
ACACACAUGAGGAUCACCCAUGUCUAUAUACGAGGACCGGUACGGCCGCCACUCGUGAGAUCGCGAGAGACAGCUUUGGGCUAGU			apparent Kd [8]: 14.6 nM; apparent Kd [9]: 19.2 nM
GAUCUCCGCGAGAAGGCUGAGCGGUCACUAGCCAGAGGAUAUCGUCACGCGCAGGGAAAACAUGAGGAUCACCCAUGUGUAAGU	10.7 nM	10.6 nM	
CACUAUGAGGUCGAUACCAGUACUGAGUUGUACAUGAGGAUCACCCAUGUAAAUGUUCGCUACCCUUGGCAGCGAUAACAUUGCA			apparent Kd [1]: 430 nM; apparent Kd [2]: 554 nM
ACCAGGCAAGGAUAUGGUUCUGUAAACAUGAGGAUCACCCAUGUAUUUAAUUCAUGUUGGCCAGAAGGUGCUUUCG	14.8 nM	13.3 nM	
GGACAAGAAGAGAAGGGCUUACCAAACCUCAACAUGAGGAUCACCCAUGUCAAAGUGGAAGCAUAGCAGGAUAUCUAACAGCGC	8.09 nM	7.72 nM	
AUAACUGCAGGAUAUACAGGAACGCCUAGAAGGAUCCUGGAACAUGAGGAUCACCCAUGUAGAAGGGCACGUUU	12.3 nM	14.4 nM	
GGGACACAUGAGGAUCACCCAUGUUGAUGACUUUGAGGAUAUUAGCAAAUUCUGGUCCGCUAAGAAGGCAAGGAAG			apparent Kd [10]: 18.8 nM; apparent Kd [11]: 9.82 nM
CCAAAGUAAGGAUAUCGAAGAACCACAACCGACGGAACGAACGAGAAGGUACAUGAGGAUCACCCAUGUGAUAG	11.6 nM	19.7 nM	
UAGCGAUCUCGUUAAAGGAUCCCAUUUGAUACCAGAGAACUUUGCCUCCCUUGGCAGCAAGUGACAUGAGGAUCACCCAUGUUGA			apparent Kd (designed as: OFF switch for theophylline, no ligand): 16.2 nM; apparent Kd [7]: 23.9 nM
UCGGUGUAAGAGAAGGAAGUGUUCGCAGGCCAAGGCUCAUUGGCUACAUGAGGAUCACCCAUGUCUUAGGAUAUCUGCGCUCCG			apparent Kd [10]: 45.6 nM; apparent Kd [11]: 16.7 nM
AUGUUCGUAAAGAAGGAUCAGGUGAUAUAUGUCAACAUGAGGAUCACCCAUGUGCGGGACGUAAGAUAGGAUAUUUGAGAUCAU	14.3 nM	10.8 nM	
CCGAUAAUCAAACAUGAGGAUCACCCAUGUUCUGGACGGUUCGAGGAUAUGGCACAAGGUAUCUUCCAGAAGGCGAGCCGGUGA			apparent Kd [10]: 8.04 nM; apparent Kd [11]: 5.98 nM
AUUAACAUGAGGAUCACCCAUGUUUGUCUCCGAGGACCGGUACGGCCGCCACUCGCAGGUUGGAGUCGCUAUAUGGGCGUUCACU			apparent Kd [8]: 44.6 nM; apparent Kd [9]: 34.9 nM
ACGGCAUGGAAGAAGGAGUACAUGAGGAUCACCCAUGUAGGGUAGCGCGUCCACAUCCAAUAAGACUAGGAUAUUCUUGCAGAU	39.8 nM	83.2 nM	
GCCACGCUAGAAGGAUAUUUGCCAUAAGUACGGAAAGAAGGUCUCGCCGGAUCGAACAUGAGGAUCACCCAUGUGUGGGUCAGA			apparent Kd [10]: 43.8 nM; apparent Kd [11]: 26 nM
AAAGAACAAGGAUAUACAUGAGGAUCACCCAUGUCACAGAUAGUAGAACCACAAGCAUGUAGAAGGUGAGUCUA	11.5 nM	9.61 nM	
UUAGUGAUACUAGGAUAUAGGUAAGACUCUUAACUAGAAGGAGUAGGGACGAAUACAUGAGGAUCACCCAUGUGAUUCUGGUUG	21.6 nM	26.3 nM	
UCCGGCGUUGACUAGGAUAUACGGAGGGUAACAUGAGGAUCACCCAUGUAAAGAACUAAAACAGCGUAGAAGGAGUCCAAAGCGAC			apparent Kd [10]: 28 nM; apparent Kd [11]: 19.1 nM
CCUUUAGAUGUGAGGAUAUGUACUUGACUUUCAUGACAGAAGGCACAUGAGGAUCACCCAUGUAGUGUCAUUGG	10.4 nM	36.4 nM	
AUUGAACGUGCAGGAUAUCAAAACCGGAAUCGUUGAGAAGGGCAGUAAUCGGAGAGCACAUGAGGAUCACCCAUGUUCAAUCGA			apparent Kd [10]: 15.9 nM; apparent Kd [11]: 9.32 nM

Sequence	apparent Kd [3]	apparent Kd [4]	further results
UAUAAGGGUCAGAAGGCAGUGGCGCAGAAUGACUGAGGAUAUGAUAACCGGUAAUUUAACAUGAGGAUCACCCAUGUCUACAAC			apparent Kd [10]: 11.7 nM; apparent Kd [11]: 10.2 nM
CCCAGGAUUCAAGGAUAUCGCAAUGAACAUGAGGAUCACCCAUGUUUCUACCCCUCAGCGCACGGCGAGAAGGUGACUUUAGCG	12.8 nM	12.3 nM	
GUUCCCUCACAGAAGGAGUGUGUUAGUUGCACAUGAGGAUCACCCAUGUAAUAAACACGUGGCCACUAGGAUAUGUUAAACUGC			apparent Kd [10]: 12.9 nM; apparent Kd [11]: 10.8 nM
AGGAAUGUCACGGCCGCCACUGACGCUAAAAUGGGCUCGAGCCGACAUGAGGAUCACCCAUGUUCCAGGACCGGGUGAAUCCUGG			apparent Kd [8]: 174 nM; apparent Kd [9]: 123 nM
AGACAAAAGGAGAAGGAGGUAAAGAUAUAAAGGUGAAGUAAUGGACAUGAGGAUCACCCAUGUACCUAGGAUAUCCAGGGCGAU	26.8 nM	33.6 nM	
AGAACCCAGUAAGGAUAUGAUGAGUCUAUACAACAUGAGGAUCACCCAUGUCCGAGGAAACUAGAUCAGAAGGUACAAGAAAAG			apparent Kd [10]: 73.8 nM; apparent Kd [11]: 17.6 nM
UAUACUACUGAGGAUAUCCAAUCCCAGAAACAAGGAGAAGGCAGUACAUGAGGAUCACCCAUGUUCCUCGACAU	43.1 nM	127 nM	
UCAUAGUCAGGAUAUUUAUUUGGCGGAGACUGCGGCCACCGAAAGAAGGGACAUGAGGAUCACCCAUGUAUCGG	16.3 nM	26.9 nM	
GCCAAGCAGGGAGGAUAUACAGGCAAUAAGUGAUUAGAAGAACAAAACAUGAGGAUCACCCAUGUGAAGAAGGCCCAUUCGGAA	12.1 nM	10.9 nM	
AACAGAAGACAGGAUAUUACUUAACCAGUAUUGUAAGAAGGGUCGACAUGAGGAUCACCCAUGUGAUCAUACUG	48.8 nM	47 nM	
AAGUCGCAAGGAUAUACAGUAAGGGUUCGGAUGGGAAGCUUACAUGAGGAUCACCCAUGUAGAAGGUGCAUUCA	26.9 nM	31.4 nM	
GUGGGCUAGGAGAAGGACGAUCGAAGCCAUAUCGUAGGAUAUCCAUUAAGAUCCCGGACAUGAGGAUCACCCAUGUGGUGAUAG	676 nM	414 nM	
CGUGAUCGCAGAAAGGAUAUUUGGCCUGUAACAUGAGGAUCACCCAUGUUCAAAUGUGACUUACUAAAGAAGGUUCGAAGAUCCAA			apparent Kd [10]: 7.23 nM; apparent Kd [11]: 7.11 nM
CCAGAUUUAGGAUAUACAUGAGGAUCACCCAUGUGGGAUUUAGUGCGGUUUAUGCAACGUAGAAGGAAAUCAGG	31.6 nM	71.4 nM	
UGACACAUGAGGAUCACCCAUGUCGCGAAACGAGGACCGGUACGGCCGCCACUCGCACAAACUCCUCUCCAGCACCAGCUUUUAG			apparent Kd [8]: 19.4 nM; apparent Kd [9]: 15.5 nM
GCCGCCGGUGCUUCAUUCCCUGAGCGACGGCGAGGACCGGUACGGCCGCCACUCGGCUCGGUACAUGAGGAUCACCCAUGUCUUU			apparent Kd [5]: 44.7 nM; apparent Kd [6]: 54.5 nM
GUGUGGCGCUCAGGAUAUAGAAGGUCGCUAGUUCUAGAAGGGAGCAACGAGGUACCACAUGAGGAUCACCCAUGUUUGGUUGAC	15.4 nM	13.3 nM	
GGUGUUACGUCGGCCGCCACUAUACUACAUGAGGAUCACCCAUGUCAUCCCUUCAAUUGGUAGCCUAGGACCGGGACAGAAUUCG			apparent Kd [5]: 43.4 nM; apparent Kd [6]: 47.2 nM
UGAUCUGGCGGAGGAUAUAUGCCAGUAAAACUGAUAGAAGGCCGUGAUAUAACAUGAGGAUCACCCAUGUGAGCUCCUUAGCGA	20.5 nM	18.1 nM	
CAGUUACUGUAGAAGGAUAUCAUUAAUACGGAUAUAGGAUAUACUCCGGGUGGAAUCGUGAACAUGAGGAUCACCCAUGUUUCG	10.2 nM	8.6 nM	
UCGCGUCUAGCUCAGGAUAUUGUGCCUGAUACAUGAGGAUCACCCAUGUCCUAAGUGCAAACCAACAAGAAGGGAGCUAAGCAUGU			apparent Kd [10]: 13.9 nM; apparent Kd [11]: 13.2 nM
AAUCAACUUAGAGGAUAUAAGCUUAAAAUAGGGUUAGAAGGCUAUGGUACUAAUGAUCCGUCAACAUGAGGAUCACCCAUGUAG	45 nM	37.2 nM	
UAACAUUGCUAGAAGGGCGGUCAUCAGAUGGCCGCAGGAUAUAGACAUGAGGAUCACCCAUGUGAAGGGCAGGUUGUUCUAGUU			apparent Kd [10]: 18.1 nM; apparent Kd [11]: 22.5 nM
GCUUUAUUAGGAUAUGUAACCGUUAACAUGAGGAUCACCCAUGUUGAUUCUCAAGAGACCACAGAAGGAAUAAAAG	289 nM	240 nM	
UAUUAGUUAGAGAAGGUCCUUAGGCCGCGUAAGGAAGGAUAUCUGCAUCACGGGCCUCUGGCAACAUGAGGAUCACCCAUGUGG	96.8 nM	156 nM	
GUAGAGUCAGGAUAUGUCAACUGCUCUGUAAAGCUUGGUCGACAGAAGGGACAUGAGGAUCACCCAUGUGAAGG	34.1 nM	56.5 nM	
AUACCACCUUCGGCCGCCACUAUGUAUGGGUUCCCAACGUUGAAGGACAUGAGGAUCACCCAUGUUAGGACCGGGAAAAGUGCCU			apparent Kd [5]: 87.9 nM; apparent Kd [6]: 161 nM
